Measured values: article PMC4062594 (Nature chemical biology, 2014)
Changes are numbered by the printed parent chain. Entries after “also recorded” stand apart in the source; their conditions may differ.

Legend:
[1] = molecular target: T1, PTP1B1-321 (Homo sapiens, UniProt P18031); assay: Binding of recombinant protein to bead-immobilized compound; details: in vitro
T1 sequence (P18031 1-321): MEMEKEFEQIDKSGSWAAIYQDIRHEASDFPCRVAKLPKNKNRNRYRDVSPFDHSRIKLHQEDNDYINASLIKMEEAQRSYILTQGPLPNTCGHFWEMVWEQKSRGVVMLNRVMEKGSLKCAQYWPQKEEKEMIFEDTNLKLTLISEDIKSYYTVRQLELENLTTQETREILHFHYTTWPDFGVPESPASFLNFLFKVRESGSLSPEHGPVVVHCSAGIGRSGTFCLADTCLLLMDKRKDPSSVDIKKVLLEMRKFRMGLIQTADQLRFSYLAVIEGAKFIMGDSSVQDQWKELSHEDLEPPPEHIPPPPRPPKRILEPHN
Summary of the method: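 Beads were washed in the same buffer plus 0.01% NP-40 and 1% glycerol, then heat-eluted in SDS sample buffer. Eluates were run on 10% SDS-PAGE and stained with Coomassie or silver.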

[2] = molecular target: T2, PTP1B1-405 V370P (Homo sapiens, UniProt P18031, V370P); assay: PTP assay, helix α9′ point mutant; format: biochemical; details: S372P, R373P versus wild type
T2 sequence (P18031 1-405 V370P): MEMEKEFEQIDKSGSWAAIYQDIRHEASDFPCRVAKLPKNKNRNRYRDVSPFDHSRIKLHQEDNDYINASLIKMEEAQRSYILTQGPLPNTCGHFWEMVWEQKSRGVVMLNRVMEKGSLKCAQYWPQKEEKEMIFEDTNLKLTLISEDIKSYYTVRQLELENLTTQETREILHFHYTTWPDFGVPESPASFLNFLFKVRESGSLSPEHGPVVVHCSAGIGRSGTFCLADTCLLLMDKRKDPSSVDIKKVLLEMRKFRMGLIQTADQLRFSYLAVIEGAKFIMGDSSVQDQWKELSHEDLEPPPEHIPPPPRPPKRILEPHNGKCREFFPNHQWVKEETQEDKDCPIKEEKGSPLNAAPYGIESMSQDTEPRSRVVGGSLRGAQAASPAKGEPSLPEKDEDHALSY

[3] = test system: BT-474 cells; assay: Cell migration assay; format: cell-based; details: HER2-positive, MSI-1436 5 µM
[4] = test system: NDL2 mammary tumors and lung metastasis; assay: NDL2 transgenic mouse model of breast cancer; format: in vivo
Summary of the method: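 NDL2 mice with palpable tumours were randomised to saline or test compound (5 or 10 mg/kg, 100 μl) i.p. every third day for 45 days, using freshly prepared solutions. Animals were killed after 45 d, and tumours were removed, counted and weighed. Whole lungs were sectioned, H&E-stained and scored for metastases. Groups had six animals; Student t-test was used.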

[5] = molecular target: T3, CFP-PTP1B1-321-YFP (Homo sapiens, UniProt P18031); assay: Intramolecular FRET titration; format: binding; details: excitation at 440 nm, 0–5 μM MSI-1436
T3 sequence (P18031 1-321): T1 sequence (P18031 1-321)

[6] = molecular target: T1, PTP1B1-321; assay: Direct binding assay with [3H]-MSI-1436; details: scintillation counting
Summary of the method: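 Protein was captured on Ni-NTA beads (10 min, 25°C) and washed three times with buffer containing 150 mM NaCl. Bound ligand was measured by scintillation and bead-bound protein by BCA. Free ligand was calculated as total minus bound, for Scatchard analysis.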

[7] = molecular target: T4, PTP1B1-405 L192A/S372P (Homo sapiens, UniProt P18031, L192A/S372P); assay: PTP assay, double point mutant; format: biochemical
T4 sequence (P18031 1-405 L192A/S372P): T2 sequence (P18031 1-405 V370P) with L192A, P370V, S372P
Summary of the method: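 Continuous fluorescence PTP assay with 10 nM purified PTP1B and 10 μM DiFMUP substrate. Emission at 450 nm was monitored for 20 minutes.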

[8] = molecular target: T5, PTP1B1-405 (Homo sapiens, UniProt P18031); assay: Direct binding assay with [3H]-MSI-1436
T5 sequence (P18031 1-405): T2 sequence (P18031 1-405 V370P) with P370V

[9] = molecular target: T5, PTP1B1-405; assay: PTP assay with DiFMUP substrate; format: biochemical
[10] = test system: PTP1B V370, S372 and R373 to alanine; assay: PTP assay, alanine point mutants; format: biochemical, human; details: data not shown
[11] = 5 mg/kg intraperitoneally every third day, relative to control

binding to bead-immobilized compound [1]: bound
increase of Ki by helix-destabilizing Pro mutations [2]: 10–20 fold
FRET [5]: did not result in FRET
stoichiometry [6]: 1 mol/mol
Hill coefficient ([8]; Hill plot): 1.3
stoichiometry ([8]; scintillation counting): 2 mol/mol
mode of inhibition [9]: reversible non-competitive inhibitor
Structure (SMILES): CC(C)[C@@H](CC[C@@H](C)[C@H]1CC[C@H]2[C@@H]3[C@H](O)C[C@H]4C[C@@H](NCCCNCCCCNCCCN)CC[C@]4(C)[C@H]3CC[C@]12C)OS(=O)(=O)O [MSI-1436, Trodusquemine]
migration [3]: attenuated migration
tumor number [4, 11]: marked decrease
tumor size [4, 11]: marked decrease
lung metastasis ([4]; 5 or 10 mg/kg intraperitoneally every third day): essentially abrogated
inhibition by MSI-1436 [7]: complete loss of inhibition; also recorded: insensitive to MSI-1436
effect of alanine mutations on inhibition by MSI-1436 [10]: did not affect
